# According to ChEMBL document CHEMBL1130789, “Peptidyl human heart chymase inhibitors. 1. Synthesis and inhibitory activity of difluoromethylene ketone derivatives bearing P' binding subsites” (Bioorg Med Chem Lett, 1998):
# Non-standard residues stand in square brackets, D forms with d. Residues, ends and D or L forms follow the SMILES beside them. ξ: configuration not given here. *: point of attachment. ξF = NC(Cc1ccccc1)C(=O)O; Boc = CC(C)(C)OC(=O)*; CF3 = FC(F)(F)*
# Legend:
# Chymotrypsinogen A = Chymotrypsinogen A (Bos taurus, UniProt P00766); experiment: Compound was evaluated for inhibitory activity against Chymotrypsinogen
# How it was run: (§1)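 Synthetic chromogenic substrate at 2.5 mM final in 20 mM Tris-HCl pH 7.5 with 2 M KCl. Five inhibitor concentrations were tested, with 10% DMSO in water as the control. The enzyme was added last. A405 minus A650 was read after 2 h at 37 °C. Residual activity was fitted by Easson–Stedman, and Ki = Ki'×Km/(Km+[S]). Mean ± SEM, n = 3 (some n = 2).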
# Chymase = molecular target: T1, Chymase (Homo sapiens, UniProt P23946); experiment: Compound was evaluated for inhibitory activity against human heart chymase (HHC); how it was run: as §1
# T1 sequence (P23946 whole entry): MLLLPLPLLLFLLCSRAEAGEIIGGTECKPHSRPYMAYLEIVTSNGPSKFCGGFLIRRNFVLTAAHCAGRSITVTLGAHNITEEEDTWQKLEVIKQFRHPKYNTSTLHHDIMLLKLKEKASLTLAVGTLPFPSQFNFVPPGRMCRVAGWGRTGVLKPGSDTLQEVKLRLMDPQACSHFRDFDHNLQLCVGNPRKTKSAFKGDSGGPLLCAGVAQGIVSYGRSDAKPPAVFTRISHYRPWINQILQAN
# Bos taurus = species on record: Bos taurus; experiment: Selectivity ratio of Bovine chymotrypsin (BCT - Ki) to human heart chymase (HHC - Ki)
SMILES,Ki (Chymotrypsinogen A) [nM],Ki (Chymase) [nM],Ratio (Bos taurus)
CC(NC(=O)C(F)(F)C(=O)C(Cc1ccccc1)NC(=O)[C@@H]1CCCN1C(=O)[C@@H](NC(=O)OC(C)(C)C)C(C)C)C(=O)O (stereo not given in full),54900,65.6,837
COC(=O)CNC(=O)C(F)(F)C(=O)C(Cc1ccccc1)NC(=O)[C@@H]1CCCN1C(=O)[C@@H](NC(=O)OC(C)(C)C)C(C)C (stereo not given in full),2510,6.5,387
CC(C)[C@H](NC(=O)OC(C)(C)C)C(=O)N1CCC[C@H]1C(=O)NC(Cc1ccccc1)C(=O)C(F)(F)C(=O)NC(Cc1ccccc1)C(=O)O (stereo not given in full),1700,30.1,57
CC(C)[C@H](NC(=O)OC(C)(C)C)C(=O)N1CCC[C@H]1C(=O)NC(Cc1ccccc1)C(=O)C(F)(F)C(=O)NCCc1ccccc1 (stereo not given in full),2040,18.3,111
CNC(=O)C(F)(F)C(=O)C(Cc1ccccc1)NC(=O)[C@@H]1CCCN1C(=O)[C@@H](NC(=O)OC(C)(C)C)C(C)C (stereo not given in full),1070,28.7,37
CC(C)[C@H](NC(=O)OC(C)(C)C)C(=O)N1CCC[C@H]1C(=O)NC(Cc1ccccc1)C(=O)C(F)(F)C(=O)NCc1ccccc1 (mixture of isomers; form 2) [listing 1 of 2 here],,,129
CC(C)[C@H](NS(C)(=O)=O)C(=O)N1CCC[C@H]1C(=O)NC(Cc1ccccc1)C(=O)C(F)(F)C(=O)Nc1cccc(C(=O)O)c1 (stereo not given in full),207,16.5,13
CC(C)[C@H](NC(=O)OC(C)(C)C)C(=O)N1CCC[C@H]1C(=O)NC(Cc1ccccc1)C(=O)C(F)(F)C(=O)NCCCC(=O)O (stereo not given in full),4430,24,185
CC(C)[C@H](NC(=O)c1ccccc1)C(=O)N1CCC[C@H]1C(=O)NC(Cc1ccccc1)C(=O)C(F)(F)C(=O)Nc1cccc(C(=O)O)c1 (stereo not given in full),275,3.1,88
CC(C)[C@H](NC(=O)OC(C)(C)C)C(=O)N1CCC[C@H]1C(=O)NC(Cc1ccccc1)C(=O)C(F)(F)C(=O)NC(CCC(=O)O)C(=O)O (stereo not given in full),> 100000,1010,> 99
CC(C)[C@H](NC(=O)OC(C)(C)C)C(=O)N1CCC[C@H]1C(=O)NC(Cc1ccccc1)C(=O)C(F)(F)C(=O)NC(C(=O)O)c1ccccc1 (stereo not given in full),> 100000,1040,> 96
CC(C)[C@H](NC(=O)OC(C)(C)C)C(=O)N1CCC[C@H]1C(=O)NC(Cc1ccccc1)C(=O)C(F)(F)C(=O)Nc1ccccc1C(=O)O (stereo not given in full),> 100000,3620,> 28
CC(C)[C@H](NC(=O)OC(C)(C)C)C(=O)N1CCC[C@H]1C(=O)NC(Cc1ccccc1)C(=O)C(F)(F)C(=O)Nc1ccc(C(=O)O)cc1 (stereo not given in full),200,6.8,29
CC(C)[C@H](NC(=O)OC(C)(C)C)C(=O)N1CCC[C@H]1C(=O)NC(Cc1ccccc1)C(=O)C(F)(F)C(=O)Nc1cccc(C(=O)O)c1 (stereo not given in full),364,5.6,
CC(C)[C@H](NC(=O)OC(C)(C)C)C(=O)N1CCC[C@H]1C(=O)NC(Cc1ccccc1)C(=O)C(F)(F)C(=O)NCCC(=O)O (stereo not given in full),2300,36.4,63
CC(C)[C@H](NC(=O)OC(C)(C)C)C(=O)N1CCC[C@H]1C(=O)NC(Cc1ccccc1)C(=O)C(F)(F)C(=O)NCc1ccccc1 (mixture of isomers; form 1) [listing 1 of 2 here],172,7.4,
CC(C)[C@H](NC(=O)OC(C)(C)C)C(=O)N1CCC[C@H]1C(=O)NC(Cc1ccccc1)C(=O)C(F)(F)C(=O)N(C)Cc1ccccc1 (stereo not given in full),7550,70.1,108
CC(C)[C@H](NC(=O)OC(C)(C)C)C(=O)N1CCC[C@H]1C(=O)NC(Cc1ccccc1)C(=O)C(F)(F)C(=O)NCc1ccccc1 (mixture of isomers; form 2) [listing 2 of 2 here],11900,92.4,
CC(=O)N[C@H](C(=O)N1CCC[C@H]1C(=O)NC(Cc1ccccc1)C(=O)C(F)(F)C(=O)Nc1cccc(C(=O)O)c1)C(C)C (stereo not given in full),11,7.1,2
CC(C)[C@H](NS(=O)(=O)c1ccccc1)C(=O)N1CCC[C@H]1C(=O)NC(Cc1ccccc1)C(=O)C(F)(F)C(=O)Nc1cccc(C(=O)O)c1 (stereo not given in full),554,6.3,88
CC(C)[C@H](NC(=O)OC(C)(C)C)C(=O)N1CCC[C@H]1C(=O)NC(Cc1ccccc1)C(=O)C(F)(F)C(=O)N1CCCC1C(=O)O (stereo not given in full),> 100000,493,> 203
CC(C)[C@H](NC(=O)OC(C)(C)C)C(=O)N1CCC[C@H]1C(=O)NC(Cc1ccccc1)C(=O)C(F)(F)C(=O)NC(CC(=O)O)C(=O)O (stereo not given in full),> 100000,1550,> 65
CC(C)[C@H](NC(=O)OC(C)(C)C)C(=O)N1CCC[C@H]1C(=O)NC(Cc1ccccc1)C(=O)C(F)(F)C(=O)NCc1ccccc1 (mixture of isomers; form 1) [listing 2 of 2 here],,,23
CC(C)[C@H](NC(=O)OC(C)(C)C)C(=O)N1CCC[C@H]1C(=O)NC(Cc1ccccc1)C(=O)C(F)(F)C(=O)NCC(=O)OCc1ccccc1 (stereo not given in full),316,12.5,25
CC(C)[C@H](NC(=O)OC(C)(C)C)C(=O)N1CCC[C@H]1C(=O)NC(Cc1ccccc1)C(=O)C(F)(F)F (stereo partly drawn) (Boc-Val-Pro-[ξF]-CF3),113,55.8,2
CC(C)[C@H](NC(=O)CCc1ccccc1)C(=O)N1CCC[C@H]1C(=O)NC(Cc1ccccc1)C(=O)C(F)(F)C(=O)Nc1cccc(C(=O)O)c1 (stereo not given in full),19,1.3,15
CC(C)[C@H](NC(=O)OC(C)(C)C)C(=O)N1CCC[C@H]1C(=O)NC(Cc1ccccc1)C(=O)C(F)(F)C(=O)Nc1ccccc1 (stereo not given in full),70,16.3,4
CC(C)[C@H](NC(=O)OC(C)(C)C)C(=O)N1CCC[C@H]1C(=O)NC(Cc1ccccc1)C(=O)C(F)(F)C(=O)NCC(=O)O (stereo not given in full),2620,13.1,200
CC(C)[C@H](NC(=O)OC(C)(C)C)C(=O)N1CCC[C@H]1C(=O)NC(Cc1ccccc1)C(=O)C(F)(F)C(=O)N[C@@H](Cc1ccccc1)C(=O)O (stereo not given in full),77400,513,151
